Assay results: paper PMC4128789 (Drug Design, Development and Therapy, 2014)
Read-outs that look alike come from different tables or passages of the source.

Assays:
Format in all cases: cell-based
[1] = test system: MCF-7 (human breast adenocarcinoma) cells; assay: MTT in vitro cytotoxicity assay, MCF-7; conditions: read-out: IC50 (μM) MCF-7
Procedure, shortened: (§1)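 Cells grown in DMEM with 10% FBS, penicillin/streptomycin, 37°C, 5% CO2. Seeded at 10,000 (MCF-7), 5,000 (SW-1990) or 6,000 (SMMC-7721) per well for 24 h. Test compound in DMSO, diluted in medium (0.1% DMSO), given at 1.95–250 μM final for 48 h. MTT (5 mg/mL, 10% v/v) added for 4 h; formazan dissolved in DMSO; A570 read, 630 nm background. % inhibition calculated versus 0.1% DMSO control; IC50 from viability–dose plot; at least triplicate, mean ± SD.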

[2] = test system: SMMC-7721 (human liver carcinoma) cells; assay: MTT in vitro cytotoxicity assay, SMMC-7721; conditions: read-out: IC50 (μM) SMMC-7721
Procedure, shortened: as §1

[3] = test system: SW-1990 (human pancreatic carcinoma) cells; assay: MTT in vitro cytotoxicity assay, SW-1990; conditions: for IC50: read-out: IC50 (μM) SW-1990
Procedure, shortened: as §1

[4] = test system: Human umbilical vein endothelial cell (HUVEC); assay: MTT in vitro cytotoxicity assay, HUVEC; conditions: for selectivity toward the normal cell line HUVEC compared with berberine: cancer cell lines versus HUVEC
Procedure, shortened: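 HUVEC used at passages 1–7, grown in endothelial basal medium with 3% FBS growth supplement. Seeded at 5,000 cells/well and held 24 h at 37°C, 5% CO2. Test compound in DMSO, diluted in medium (0.1% DMSO final), given at 1.95–250 μM for 48 h. MTT added for 4 h, formazan dissolved in DMSO, absorbance read at 570 nm less 630 nm. IC50 from viability versus dose; at least triplicate, mean ± SD.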

[5] = MTT assay after 48 hours of drug exposure, mean ± SD

Row | Compound | IC50 [1, 5] [µM] | IC50 [2, 5] [µM] | IC50 [3, 5] [µM] | also measured
1 | 9-O-[1-(2-fluorobenzyl)-4-ethyl-1H-1, 2, 3-triazole] berberine chloride [Compound 5] | 75 ± 9.35 | 44.5 ± 4.88 | 64 ± 8.46 | –
2 | 9-O-[1-(2-methylbenzyl)-4-ethyl-1H-1, 2, 3-triazole] berberine chloride [Compound 14] | 40.8 ± 5.92 | 19.9 ± 2.33 | 23.7 ± 3.47 | selectivity toward the normal cell line HUVEC compared with berberine [4]: much better selectivity than berberine
3 | 9-O-[1-(3-fluorobenzyl)-4-ethyl-1H-1, 2, 3-triazole] berberine chloride [Compound 6] | 69.9 ± 8.73 | 51.5 ± 6.03 | 62.6 ± 7.85 | –
4 | 9-O-[1-(4-fluorobenzyl)-4-ethyl-1H-1, 2, 3-triazole] berberine chloride [Compound 7] | 73.5 ± 10.2 | 54.6 ± 5.98 | 53.6 ± 6.33 | –
5 | COc1ccc2cc3[n+](cc2c1OC)CCc1cc2c(cc1-3)OCO2 [BBR, berberine, reference compound] | – | – | – | IC50 ([4]; Homo sapiens, HUVEC, 48 h, read-out: IC50 (μM) HUVEC): 18.3 ± 2.31 µM; IC50 ([1]; Homo sapiens, MCF7, 48 h): 122 ± 11.3 µM; IC50 ([2]; Homo sapiens, SMMC-7721, 48 h): 68.1 ± 7.76 µM; IC50 ([3]; Homo sapiens, SW1990, 48 h): 27.6 ± 3.04 µM; inhibition at 62.5 µM ([3]; Homo sapiens, SW1990, read-out: inhibition against SW-1990 cell growth): > 50%
6 | COc1ccc2cc3[n+](cc2c1OCCc1cn(Cc2ccc(Br)cc2)nn1)CCc1cc2c(cc1-3)OCO2 [Compound 13, 9-O-[1-(4-bromobenzyl)-4-ethyl-1H-1,2,3-triazole] berberine chloride] | 47.1 ± 6.93 | 20 ± 2.37 | 30.4 ± 4.89 | –
7 | COc1ccc2cc3[n+](cc2c1OCCc1cn(Cc2ccc(C)cc2)nn1)CCc1cc2c(cc1-3)OCO2.[Cl-] [Compound 15, 9-O-[1-(4-methylbenzyl)-4-ethyl-1H-1,2,3-triazole] berberine chloride] | 37.8 ± 4.66 | 39.4 ± 4.98 | 32 ± 4.23 | selectivity toward the normal cell line HUVEC compared with berberine [4]: much better selectivity than berberine
8 | COc1ccc2cc3[n+](cc2c1OCCc1cn(Cc2cccc(C(F)(F)F)c2)nn1)CCc1cc2c(cc1-3)OCO2 [Compound 20, 9-O-[1-(3-(trifluoromethyl)benzyl-4-ethyl-1H-1,2,3-triazole]berberine chloride] | 86.2 ± 10.5 | 32.2 ± 5.2 | 39.3 ± 3.76 | –
9 | COc1ccc2cc3[n+](cc2c1OCCc1cn(Cc2ccc(C(F)(F)F)cc2)nn1)CCc1cc2c(cc1-3)OCO2 [Compound 21, 9-O-[1-(4-(trifluoromethyl)benzyl-4-ethyl-1H-1,2,3-triazole]berberine chloride] | 68.1 ± 7.56 | 23.3 ± 2.63 | 36.8 ± 3.45 | –
10 | COC(=O)c1ccc(Cn2cc(CCOc3c(OC)ccc4cc5[n+](cc34)CCc3cc4c(cc3-5)OCO4)nn2)cc1 [Compound 25, 9-O-[1-(4-methyl formatebenzyl)-4-ethyl-1H-1,2,3-triazole] berberine chloride] | 249 ± 20.1 | 53.5 ± 5.84 | 165 ± 18.9 | –
11 | COc1ccc2cc3[n+](cc2c1OCCc1cn(Cc2ccc(F)cc2F)nn1)CCc1cc2c(cc1-3)OCO2 [Compound 27, 9-O-[1-(2,4-difluorobenzyl)-4-ethyl-1H-1,2,3-triazole] berberine chloride] | 70.7 ± 6.45 | 35.9 ± 4.76 | 69 ± 9.33 | –
12 | COc1ccc2cc3[n+](cc2c1OCCc1cn(Cc2ccc(F)c(F)c2)nn1)CCc1cc2c(cc1-3)OCO2 [Compound 29, 9-O-[1-(3,4-difluorobenzyl)-4-ethyl-1H-1,2,3-triazole] berberine chloride] | 81.2 ± 10.4 | 43.8 ± 5.32 | 38.5 ± 4.65 | –
13 | COc1ccc2cc3[n+](cc2c1OCCc1cn(Cc2cc(Cl)ccc2Cl)nn1)CCc1cc2c(cc1-3)OCO2 [Compound 33, 9-O-[1-(2,5-dichlorobenzyl)-4-ethyl-1H-1,2,3-triazole] berberine chloride] | 65.5 ± 7.22 | 24.2 ± 3.48 | 38.6 ± 4.57 | –
14 | COc1ccc2cc3[n+](cc2c1OCCc1cn(Cc2ccc(Cl)c(Cl)c2)nn1)CCc1cc2c(cc1-3)OCO2.[Cl-] [Compound 35, 9-O-[1-(3,4-dichlorobenzyl)-4-ethyl-1H-1,2,3-triazole] berberine chloride] | 30.8 ± 4.32 | 16.1 ± 2.92 | 20.4 ± 2.35 | IC50 against HUVECs relative to compound 32 ([4]; ratio to compound 32 IC50): four times lower than that of 32
